Assay results taken from ChEMBL document CHEMBL1148905, “Cytotoxic constituents of roots of Chaerophyllum hirsutum” (J Nat Prod, 2004).
Counter-ions that a name gives are not always drawn.

Legend:
Type in all cases: functional, cell-based
HL-60 = assay: Cytotoxicity against human HL60 cells after 72 hrs by MTT assay; details: HL-60, 72 h
Outline: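 HL-60 leukaemia cells in exponential growth, resuspended at 1 × 10^5 cells/mL in RPMI 1640 with 10% FBS, penicillin G and streptomycin. Drug exposure for 72 h, then viability by MTT. Growth at each concentration expressed as % of untreated controls. IC50 (50% growth inhibition) by linear regression. Mean ± SEM of three independent experiments. Doxorubicin hydrochloride as reference.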

HT-1080 = assay: Cytotoxicity against human HT1080 cells after 72 hrs by MTT assay; details: HT-1080, 72 h
Outline: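 HT1080 cells grown in DMEM with 10% FBS, penicillin G and streptomycin. Exponentially growing cultures seeded at 5 × 10^4 cells/mL and left to adhere 18 h before drug addition. MTT viability read after 72 h. Growth as % of untreated controls, IC50 by linear regression. Mean ± SEM of three independent experiments. Doxorubicin hydrochloride as reference.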

LoVo [1] = assay: Cytotoxicity against human LoVo cells after 72 hrs by MTT assay
Outline: (§1)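 Parental LoVo and the mdr-expressing (P-glycoprotein) LoVo/Doxo intestinal adenocarcinoma lines cultured in Ham's F12. Exponentially growing cells seeded at 5 × 10^4 cells/mL and allowed 18 h adherence before drug. MTT viability at 72 h. Growth as % of untreated controls, IC50 by linear regression. Mean ± SEM, three independent experiments. Doxorubicin hydrochloride as reference.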

LoVo [2] = assay: Cytotoxicity against human doxorubicin-resistant LoVo cells after 72 hrs by MTT assay; outline: as §1

Row | Compound | IC50 (HL-60) | IC50 (HT-1080) | IC50 (LoVo [1]) | IC50 (LoVo [2])
1 | O=C(O)/C(=C/c1ccc(O)cc1)[C@@H](C(=O)O)C(=O)c1ccc(O)cc1 | 11.5 µM | 30.6 µM | 16.4 µM | 19.6 µM
2 | O=C1O[C@@H](c2ccc(O)cc2)[C@H](C(=O)O)/C1=C\c1ccc(O)cc1 (relative stereo) | 11.3 µM | 36 µM | 13.9 µM | > 40 µM
3 | COc1cccc2c1C(=O)c1c(O)c3c(c(O)c1C2=O)C[C@@](O)(C(=O)CO)C[C@@H]3O[C@H]1C[C@H](N)[C@H](O)[C@H](C)O1 [DOXORUBICIN HYDROCHLORIDE] | 0.01 µM | 0.012 µM | 0.2 µM | 13.2 µM
4 | C=C[C@@H](O)C#CC#C[C@@H](O)/C=C\CCCCCCC [FALCARINDIOL] | 8.9 µM | 13 µM | 4.3 µM | > 40 µM
5 | COC(=O)/C=C/c1ccc(O)c(O)c1 [METHYLCAFFEATE] | 7.5 µM | 11.1 µM | 5.8 µM | > 40 µM
6 | COc1cc2ccc(=O)oc2cc1O [SCOPOLETIN] | 9.5 µM | 12.5 µM | 7.3 µM | 18.5 µM
